In series [1] the target is GABA-A receptor; anion channel. As to the kind of experiment: Tested for inhibition of specific binding of [3H]-EBOB to GABA-Gated Chloride channels of Gamma-aminobutyric acid A receptor in rat brain cortex (Potency expressed as IC50). Format: tissue-based. The method in brief:
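Washed cortical membranes from SD rats (7 weeks), prepared in 50 mM Tris-HCl pH 7.4 and stored at -80 °C, equivalent to 5 mg tissue, incubated with 3 nM [3H]EBOB and test agent at 25 °C for 1 h. Bound ligand collected by filtration on polyethylenimine-treated GF/B filters and counted by scintillation. IC50 from dose-response curves run in duplicate.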

The test system of a further series is Mus musculus. As to the kind of experiment: Acute toxicity against mice after ip administration. The series is classed as organism-based. The following applies: in vivo.

In the case of `CCC[C@@H](O)/C=C/C=C/C=C/C#CC#CCCCOC(C)=O`, the IC50 in series [1] is 1.1 µM. Besides, in the series on Mus musculus, the LD50 worked out at 1.9 mg kg-1 i.p.

In turn, `CCCCNC(=O)CCC#CC#C/C=C/C=C/C=C/[C@H](O)CCC` yielded an IC50 in series [1] above 10 µM. The LD50 with Mus musculus worked out at 4.9 mg kg-1 i.p.

`C=C[C@@H](O)C#CC#C[C@@H](O)/C=C\CCCCCCC` [FALCARINDIOL] displayed an IC50 in series [1] above 10 µM. The LD50 in the series on Mus musculus is above 200 mg kg-1 i.p.

Turning to `CCCCCCC/C=C\C(=O)C#CC#CCCCO`, in series [1], the concentration for half-maximal inhibition (IC50) is above 10 µM. In addition, the LD50 in the series with Mus musculus is above 26 mg kg-1 i.p.

In turn, `C=C(C)[C@@H]1[C@H]2OC(=O)[C@@H]1[C@]1(O)C[C@H]3OC34C(=O)O[C@H]2[C@@]41C.CC(C)(O)[C@@H]1[C@H]2OC(=O)[C@@H]1[C@]1(O)C[C@H]3OC34C(=O)O[C@H]2[C@@]41C` (stereo not given in full) [PICROTOXIN] yielded an IC50 in series [1] of 1.31 µM. In other words, the single-digit micromolar range.

The molecule `CCC[C@H](/C=C/C=C/C=C/C#CC#CCCCOC(C)=O)OC(C)=O` yielded an IC50 in series [1] above 10 µM. Besides, the LD50 in the series with Mus musculus was 15.7 mg kg-1 i.p.

As to `CCC[C@@H](O)/C=C/C=C/C=C/C#CC#CCCCOC`, the IC50 in series [1] amounted to 6.79 µM. The same molecule showed an LD50 in the series on Mus musculus of 10.6 mg kg-1 i.p.

`CCCCCCC/C=C\[C@H](O)C#CC#CCCCO`: the 50% inhibitory concentration (IC50) in series [1] came to 6.01 µM. This molecule also displayed an LD50 in the series on Mus musculus above 393 mg kg-1 i.p.

As to `CCC[C@H](/C=C/C=C/C=C/C#CC#CCCCO)OC(C)=O`, in series [1], the half-maximal inhibitory concentration (IC50) is above 10 µM. Further, the LD50 in the series with Mus musculus came out at 2.8 mg kg-1 i.p.

On to `CCCC(=O)/C=C/C=C/C=C/C#CC#CCCCO`, for which the IC50 in series [1] turned out to be 3.05 µM. Besides, the LD50 with Mus musculus was 7.6 mg kg-1 i.p.

In series [1], `CCC[C@@H](O)/C=C/C=C/C=C/C#CC#CCCC(=O)OC` came in with an IC50 of 0.42 µM. In the series with Mus musculus, this molecule gave an LD50 of 1.6 mg kg-1 i.p.

In the case of `CCCCCC(=O)/C=C/C=C/C#CC#CCCCO`, the IC50 in series [1] was above 10 µM. Further, the LD50 in the series with Mus musculus is given as above 25.8 mg kg-1 i.p.

As for `CCC[C@@H](O)/C=C/C=C/C=C/C#CC#CCCC(=O)O`, in series [1], the IC50 amounted to 0.3 µM. In the series on Mus musculus, this molecule came in with an LD50 of 0.76 mg kg-1 i.p.

Regarding `CCC[C@@H](O)/C=C/C=C/C=C/C#CC#CCCC=O`, in series [1], the half-maximal inhibitory concentration (IC50) was 2.22 µM. In the series on Mus musculus, this molecule returned an LD50 of 4.9 mg kg-1 i.p.

In series [1], `CCC[C@@H](O)/C=C/C=C/C=C/C#CC#CCCCO` [CICUTOXIN] yielded an IC50 of 0.54 µM. In addition, the LD50 in the series with Mus musculus was 2.8 mg kg-1 i.p.

In the case of `CCCCCCC[C@H](O)/C=C/C#CC#CCCCO`, the IC50 in series [1] came to 7.87 µM. In the series with Mus musculus, this molecule had an LD50 above 105 mg kg-1 i.p.

As for `CCC[C@H](/C=C/C=C/C=C/C#CC#CCCCOC)OC`, the half-inhibitory concentration (IC50) in series [1] was above 10 µM. The same molecule had an LD50 in the series with Mus musculus above 57.2 mg kg-1 i.p.

With `CCCC#CC#C/C=C/C=C/[C@@H](O)CCCCC`, the IC50 in series [1] was above 10 µM. The LD50 in the series on Mus musculus is given as above 97.6 mg kg-1 i.p.

On to `CCC[C@@H](O)/C=C/C=C/C=C/C#CC#CCCC(N)=O`, for which the IC50 in series [1] worked out at 1.56 µM. The molecule also yielded an LD50 with Mus musculus of 1.1 mg kg-1 i.p.

The molecule `CCCC(=O)CC/C=C/C=C/C#CC#CCCCO` had an IC50 in series [1] of 3.64 µM. Also, the LD50 with Mus musculus worked out at 1.1 mg kg-1 i.p.

In turn, `CCCCCCC/C=C\CC#CC#CCCCO` showed an IC50 in series [1] above 10 µM. The same molecule registered an LD50 in the series with Mus musculus above 24.6 mg kg-1 i.p.

The molecule `CCCC(O)/C=C/C=C/C=C/C#CC#CCCCO` (stereo not given) had an IC50 in series [1] of 2.01 µM. In the series on Mus musculus, this molecule showed an LD50 of 38.6 mg kg-1 i.p.

`CCCCCC/C=C/C=C/C#CC#CCCCO` returned an IC50 in series [1] above 10 µM. For the same molecule, the LD50 in the series with Mus musculus is above 37.8 mg kg-1 i.p.

As for `CCCCC[C@H](O)/C=C/C=C/C#CC#CCCCO`, the IC50 in series [1] amounted to 1.15 µM. In the series on Mus musculus, this molecule showed an LD50 of 9.5 mg kg-1 i.p.

As for `CCCCC[C@H](O)/C=C/C=C/C#CCCCO`, the concentration for half-maximal inhibition (IC50) in series [1] was above 10 µM. The same molecule came in with an LD50 in the series with Mus musculus above 70.8 mg kg-1 i.p.

In the series on Mus musculus, `CCCCCC(O)/C=C/C=C/C#CC#CCCCO` (stereo not given) displayed an LD50 of 7.7 mg kg-1 i.p.

What is called IC50 is the concentration that inhibits the measured activity by half. Low values mean higher potency, high ones lower potency.

The record behind these values is ChEMBL document CHEMBL1133527, “Exploring the structural basis of neurotoxicity in C(17)-polyacetylenes isolated from water hemlock” (J Med Chem, 2000).
